Measurements reported in ChEMBL document CHEMBL2062389, “Novel Cyclopropyl-Indole Derivatives as HIV Non-Nucleoside Reverse Transcriptase Inhibitors” (ACS Med Chem Lett, 2012).

Assays:
[1] = tested on: Human immunodeficiency virus 1; test: Antiviral activity against Human immunodeficiency virus 1 infected in human 293T cells assessed as inhibition of viral replication after 48 hrs by luminescence analysis; assay type: functional, organism-based; settings: Human immunodeficiency virus 1, HEK-293T
Summary of the method: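 Single-cycle, nonreplicative phenotypic assay against wild-type HIV-1, using virus-like particles made with an HIV-1 retroviral vector system. Compounds incubated with 293T cells and VLPs for 48 h. Inhibition quantified by luminescence and reported as IC50 (μM).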

[2] = Cytotoxicity against human 293T cells after 48 hrs by colorimetric analysis; assay type: cell-based; settings: HEK-293T cells

| SMILES | IC50 [1] [µM] | CC50 at 48 h [2] [µM] |
| --- | --- | --- |
| Cc1ccnc2c1NC(=O)c1cccnc1N2C1CC1 [NEVIRAPINE] | 0.087 |  |
| OCc1[nH]c2ccc(Cl)cc2c1C1(c2ccccc2)CC1 | 8.25 | 34.1 |
| NC(=O)c1[nH]c2ccc(Cl)cc2c1C1(c2cccs2)CC1 | 0.121 | 25.6 |
| CCOC(=O)c1[nH]c2ccc(Cl)cc2c1C1(c2ccccc2)CC1 | 0.085 | 30.3 |
| CCOC(=O)c1[nH]c2ccc(Br)cc2c1C1(c2ccccc2)CC1 | 0.066 | 24.5 |
| NC(=O)c1[nH]c2ccc(Cl)cc2c1C1(c2ccccc2)CC1 | 0.096 | 14.2 |
| CCOC(=O)c1[nH]c2ccc(Cl)cc2c1C1(c2cccs2)CC1 | 0.065 | 67.1 |
| O=C(O)c1[nH]c2ccc(Cl)cc2c1C1(c2cccs2)CC1 | 48.2 | 140 |
| O=C(O)c1[nH]c2ccc(Cl)cc2c1C1(c2ccccc2)CC1 | 28.5 | 92.3 |
| OCc1[nH]c2ccc(Cl)cc2c1C1(c2cccs2)CC1 | 14.4 | 36.6 |
| CCOC(=O)c1[nH]c2ccc(Cl)cc2c1C1(C)CC1 | 2.25 | 44.3 |
